Data taken from ChEMBL document CHEMBL4689842, “EUbOPEN Chemogenomics Library wave 1” (2021).

Tested on: HEK-293T
Experiment: Multiplex assay against HEK293T;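 for Population Tubulin-Different-Phenotype (%): share of the cells with healthy nuclei that show this phenotype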
Format: toxicity, cell-based
Conditions: human
Method in brief: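 Tubulin, mitochondrial-mass and membrane-permeability phenotypes are per cents of healthy-nucleus cells. Cells were gated by CellPathfinder machine learning into Hoechst high-intensity objects or normal cells, normal cells into healthy, pyknosed or fragmented nuclei, and pyknosed cells into mitotic or apoptotic. Before that, live cells stained at seeding with Hoechst33342, BioTracker Green Microtubule Cytoskeleton Dye, MitoTracker Red and Annexin V Alexa Fluor 680 were imaged on a CQ1 microscope at 37°C and 5% CO2 after compound addition.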

[1] = 12 h, 1 µM, compound concentration 1 uM, replicate 1
[2] = 12 h, 1 µM, compound concentration 1 uM, replicate 2
[3] = 12 h, 10 µM, compound concentration 10 uM, replicate 1
[4] = 12 h, 10 µM, compound concentration 10 uM, replicate 2
[5] = 24 h, 1 µM, compound concentration 1 uM, replicate 1
[6] = 24 h, 1 µM, compound concentration 1 uM, replicate 2
[7] = 24 h, 10 µM, compound concentration 10 uM, replicate 1
[8] = 24 h, 10 µM, compound concentration 10 uM, replicate 2
[9] = 48 h, 1 µM, compound concentration 1 uM, replicate 1
[10] = 48 h, 1 µM, compound concentration 1 uM, replicate 2
[11] = 48 h, 10 µM, compound concentration 10 uM, replicate 1
[12] = 48 h, 10 µM, compound concentration 10 uM, replicate 2

Cc1cn(-c2cc(NC(=O)c3ccc(C)c(Nc4nccc(-c5cccnc5)n4)c3)cc(C(F)(F)F)c2)cn1 [NILOTINIB]
Population Apoptotic (%) [1]: 65% | Population Fragmented Nuclei (%) [1]: 10% | Population Hoechst High Intensity Objects (%) [1]: 17% | Population Membrane Permeable-Phenotype (%) [1]: 2% | Population Mitochondria Different-Phenotype (%) [1]: 92% | Population Mitotic Cells (%) [1]: 34% | Population Normal (%) [1]: 82% | Population Pyknosed Nuclei (%) [1]: 51% | Population Tubulin-Different-Phenotype (%) [1]: 98% | Total Cell Count [1]: 215 | Population Apoptotic (%) [2]: 21% | Population Fragmented Nuclei (%) [2]: 7% | Population Healthy Nuclei (%) [2]: 37% | Population Hoechst High Intensity Objects (%) [2]: 6% | Population Membrane Permeable-Phenotype (%) [2]: 10% | Population Mitochondria Different-Phenotype (%) [2]: 10% | Population Mitotic Cells (%) [2]: 78% | Population Normal (%) [2]: 93% | Population Pyknosed Nuclei (%) [2]: 55% | Population Tubulin-Different-Phenotype (%) [2]: 15% | Total Cell Count [2]: 164 | Population Apoptotic (%) [3]: 91% | Population Fragmented Nuclei (%) [3]: 54% | Population Healthy Nuclei (%) [3]: 12% | Population Hoechst High Intensity Objects (%) [3]: 48% | Population Membrane Permeable-Phenotype (%) [3]: 6% | Population Mitochondria Different-Phenotype (%) [3]: 61% | Population Mitotic Cells (%) [3]: 8% | Population Normal (%) [3]: 51% | Population Pyknosed Nuclei (%) [3]: 32% | Population Tubulin-Different-Phenotype (%) [3]: 59% | Total Cell Count [3]: 738 | Population Apoptotic (%) [4]: 38% | Population Fragmented Nuclei (%) [4]: 9% | Population Healthy Nuclei (%) [4]: 32% | Population Hoechst High Intensity Objects (%) [4]: 3% | Population Membrane Permeable-Phenotype (%) [4]: 3% | Population Mitochondria Different-Phenotype (%) [4]: 71% | Population Mitotic Cells (%) [4]: 62% | Population Normal (%) [4]: 96% | Population Pyknosed Nuclei (%) [4]: 57% | Population Tubulin-Different-Phenotype (%) [4]: 80% | Total Cell Count [4]: 179 | Population Apoptotic (%) [5]: 69% | Population Fragmented Nuclei (%) [5]: 14% | Population Healthy Nuclei (%) [5]: 39% | Population Hoechst High Intensity Objects (%) [5]: 15% | Population Membrane Permeable-Phenotype (%) [5]: 1% | Population Mitochondria Different-Phenotype (%) [5]: 98% | Population Mitotic Cells (%) [5]: 30% | Population Normal (%) [5]: 84% | Population Pyknosed Nuclei (%) [5]: 46% | Population Tubulin-Different-Phenotype (%) [5]: 94% | Total Cell Count [5]: 213 | Population Apoptotic (%) [6]: 18% | Population Fragmented Nuclei (%) [6]: 7% | Population Healthy Nuclei (%) [6]: 56% | Population Hoechst High Intensity Objects (%) [6]: 4% | Population Membrane Permeable-Phenotype (%) [6]: 8% | Population Mitochondria Different-Phenotype (%) [6]: 23% | Population Mitotic Cells (%) [6]: 81% | Population Normal (%) [6]: 95% | Population Pyknosed Nuclei (%) [6]: 35% | Population Tubulin-Different-Phenotype (%) [6]: 38% | Total Cell Count [6]: 212 | Population Apoptotic (%) [7]: 87% | Population Fragmented Nuclei (%) [7]: 64% | Population Healthy Nuclei (%) [7]: 11% | Population Hoechst High Intensity Objects (%) [7]: 50% | Population Membrane Permeable-Phenotype (%) [7]: 1% | Population Mitochondria Different-Phenotype (%) [7]: 50% | Population Mitotic Cells (%) [7]: 12% | Population Normal (%) [7]: 49% | Population Pyknosed Nuclei (%) [7]: 24% | Population Tubulin-Different-Phenotype (%) [7]: 51% | Total Cell Count [7]: 958 | Population Apoptotic (%) [8]: 41% | Population Fragmented Nuclei (%) [8]: 5% | Population Healthy Nuclei (%) [8]: 57% | Population Hoechst High Intensity Objects (%) [8]: 2% | Population Membrane Permeable-Phenotype (%) [8]: 5% | Population Mitochondria Different-Phenotype (%) [8]: 68% | Population Mitotic Cells (%) [8]: 58% | Population Normal (%) [8]: 97% | Population Pyknosed Nuclei (%) [8]: 36% | Population Tubulin-Different-Phenotype (%) [8]: 85% | Total Cell Count [8]: 209 | Population Apoptotic (%) [9]: 64% | Population Fragmented Nuclei (%) [9]: 17% | Population Healthy Nuclei (%) [9]: 31% | Population Hoechst High Intensity Objects (%) [9]: 19% | Population Membrane Permeable-Phenotype (%) [9]: 1% | Population Mitochondria Different-Phenotype (%) [9]: 88% | Population Mitotic Cells (%) [9]: 36% | Population Normal (%) [9]: 80% | Population Pyknosed Nuclei (%) [9]: 50% | Population Tubulin-Different-Phenotype (%) [9]: 85% | Total Cell Count [9]: 244 | Population Apoptotic (%) [10]: 16% | Population Fragmented Nuclei (%) [10]: 4% | Population Healthy Nuclei (%) [10]: 80% | Population Hoechst High Intensity Objects (%) [10]: 3% | Population Membrane Permeable-Phenotype (%) [10]: 9% | Population Mitochondria Different-Phenotype (%) [10]: 9% | Population Mitotic Cells (%) [10]: 83% | Population Normal (%) [10]: 96% | Population Pyknosed Nuclei (%) [10]: 14% | Population Tubulin-Different-Phenotype (%) [10]: 38% | Total Cell Count [10]: 337 | Population Apoptotic (%) [11]: 84% | Population Fragmented Nuclei (%) [11]: 64% | Population Healthy Nuclei (%) [11]: 14% | Population Hoechst High Intensity Objects (%) [11]: 52% | Population Membrane Permeable-Phenotype (%) [11]: 0% | Population Mitochondria Different-Phenotype (%) [11]: 34% | Population Mitotic Cells (%) [11]: 15% | Population Normal (%) [11]: 47% | Population Pyknosed Nuclei (%) [11]: 20% | Population Tubulin-Different-Phenotype (%) [11]: 32% | Total Cell Count [11]: 1138 | Population Apoptotic (%) [12]: 41% | Population Fragmented Nuclei (%) [12]: 7% | Population Healthy Nuclei (%) [12]: 69% | Population Hoechst High Intensity Objects (%) [12]: 1% | Population Membrane Permeable-Phenotype (%) [12]: 1% | Population Mitochondria Different-Phenotype (%) [12]: 61% | Population Mitotic Cells (%) [12]: 58% | Population Normal (%) [12]: 98% | Population Pyknosed Nuclei (%) [12]: 23% | Population Tubulin-Different-Phenotype (%) [12]: 84% | Total Cell Count [12]: 290

COc1cccc2cc(-c3nc([C@H]4CC[C@H](C(=O)O)CC4)n4ncnc(N)c34)[nH]c12 [OSI-027]
Population Apoptotic (%) [1]: 25% | Population Fragmented Nuclei (%) [1]: 14% | Population Healthy Nuclei (%) [1]: 55% | Population Hoechst High Intensity Objects (%) [1]: 16% | Population Membrane Permeable-Phenotype (%) [1]: 3% | Population Mitochondria Different-Phenotype (%) [1]: 10% | Population Mitotic Cells (%) [1]: 74% | Population Normal (%) [1]: 83% | Population Pyknosed Nuclei (%) [1]: 29% | Population Tubulin-Different-Phenotype (%) [1]: 5% | Total Cell Count [1]: 587 | Population Apoptotic (%) [2]: 9% | Population Fragmented Nuclei (%) [2]: 6% | Population Healthy Nuclei (%) [2]: 85% | Population Hoechst High Intensity Objects (%) [2]: 6% | Population Membrane Permeable-Phenotype (%) [2]: 2% | Population Mitochondria Different-Phenotype (%) [2]: 13% | Population Mitotic Cells (%) [2]: 90% | Population Normal (%) [2]: 93% | Population Pyknosed Nuclei (%) [2]: 7% | Population Tubulin-Different-Phenotype (%) [2]: 10% | Total Cell Count [2]: 997 | Population Apoptotic (%) [3]: 23% | Population Fragmented Nuclei (%) [3]: 32% | Population Healthy Nuclei (%) [3]: 40% | Population Hoechst High Intensity Objects (%) [3]: 22% | Population Membrane Permeable-Phenotype (%) [3]: 8% | Population Mitochondria Different-Phenotype (%) [3]: 2% | Population Mitotic Cells (%) [3]: 76% | Population Normal (%) [3]: 77% | Population Pyknosed Nuclei (%) [3]: 27% | Population Tubulin-Different-Phenotype (%) [3]: 2% | Total Cell Count [3]: 379 | Population Apoptotic (%) [4]: 10% | Population Fragmented Nuclei (%) [4]: 9% | Population Healthy Nuclei (%) [4]: 85% | Population Hoechst High Intensity Objects (%) [4]: 5% | Population Membrane Permeable-Phenotype (%) [4]: 0% | Population Mitochondria Different-Phenotype (%) [4]: 8% | Population Mitotic Cells (%) [4]: 89% | Population Normal (%) [4]: 94% | Population Pyknosed Nuclei (%) [4]: 5% | Population Tubulin-Different-Phenotype (%) [4]: 5% | Total Cell Count [4]: 1068 | Population Apoptotic (%) [5]: 22% | Population Fragmented Nuclei (%) [5]: 15% | Population Healthy Nuclei (%) [5]: 60% | Population Hoechst High Intensity Objects (%) [5]: 19% | Population Membrane Permeable-Phenotype (%) [5]: 15% | Population Mitochondria Different-Phenotype (%) [5]: 8% | Population Mitotic Cells (%) [5]: 77% | Population Normal (%) [5]: 80% | Population Pyknosed Nuclei (%) [5]: 24% | Population Tubulin-Different-Phenotype (%) [5]: 20% | Total Cell Count [5]: 478 | Population Apoptotic (%) [6]: 4% | Population Fragmented Nuclei (%) [6]: 7% | Population Healthy Nuclei (%) [6]: 83% | Population Hoechst High Intensity Objects (%) [6]: 8% | Population Membrane Permeable-Phenotype (%) [6]: 6% | Population Mitochondria Different-Phenotype (%) [6]: 13% | Population Mitotic Cells (%) [6]: 95% | Population Normal (%) [6]: 91% | Population Pyknosed Nuclei (%) [6]: 8% | Population Tubulin-Different-Phenotype (%) [6]: 37% | Total Cell Count [6]: 849 | Population Apoptotic (%) [7]: 12% | Population Fragmented Nuclei (%) [7]: 29% | Population Healthy Nuclei (%) [7]: 53% | Population Hoechst High Intensity Objects (%) [7]: 14% | Population Membrane Permeable-Phenotype (%) [7]: 10% | Population Mitochondria Different-Phenotype (%) [7]: 3% | Population Mitotic Cells (%) [7]: 87% | Population Normal (%) [7]: 85% | Population Pyknosed Nuclei (%) [7]: 17% | Population Tubulin-Different-Phenotype (%) [7]: 6% | Total Cell Count [7]: 371 | Population Apoptotic (%) [8]: 0% | Population Fragmented Nuclei (%) [8]: 18% | Population Healthy Nuclei (%) [8]: 78% | Population Hoechst High Intensity Objects (%) [8]: 5% | Population Membrane Permeable-Phenotype (%) [8]: 5% | Population Mitotic Cells (%) [8]: 100% | Population Normal (%) [8]: 94% | Population Pyknosed Nuclei (%) [8]: 2% | Population Tubulin-Different-Phenotype (%) [8]: 10% | Total Cell Count [8]: 1604
